Reference: ChEMBL document CHEMBL4368897, “Using 2-aminobenzimidazole derivatives to inhibit Mycobacterium smegmatis biofilm formation” (Medchemcomm, 2019)
Values after ≈ are worked out from the molar mass of the structure shown.

Legend:
[1] = tested on: Mycolicibacterium smegmatis; test: Antimicrobial activity against Mycobacterium smegmatis str. MC2 155 ATCC 700084 assessed as inhibition of planktonic bacteria growth incubated for 48 hrs by broth microdilution method; assay type: organism-based
Method in brief: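 48 h preculture in 7H9 (ADC, 0.5% Tween 80) used to inoculate fresh 7H9 at 5 × 10^5 CFU mL-1 (OD600 0.006). Compounds added from 100 mM DMSO-d6 stocks and twofold serially diluted. Incubated stationary at 37 °C for 48 h, then 6 h more with alamarBlue. MIC = lowest concentration without visible growth. Duplicate, at least two separate runs.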

[2] = tested on: Mycolicibacterium smegmatis; test: Antibiofilm activity against Mycobacterium smegmatis str. MC2 155 ATCC 700084 assessed as inhibition of biofilm formation incubated for 48 hrs by crystal violet reporter assay; assay type: functional, organism-based; conditions: for IC50: Mycolicibacterium smegmatis, MC2 155 ATCC 700084, 48 h
Method in brief: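 48 h culture subcultured to 0.01 in M9 minimal salts medium containing compound. Incubated in PVC plates, stationary, 37 °C, 48 hr. Wells washed with water, stained 30 min with 0.1% crystal violet, and eluted with 95% ethanol for 10 min. OD540 read; % inhibition taken versus untreated wells. Duplicate wells, at least two separate runs.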

[3] = tested on: Mycolicibacterium smegmatis; test: Potentiation of ampicillin-induced antimicrobial activity against Mycobacterium smegmatis str. MC2 155 ATCC 700084 assessed as fold reduction in ampicillin MIC at 20 uM incubated for 48 hrs by broth microdilution method; assay type: functional
[4] = tested on: Mycolicibacterium smegmatis; test: Potentiation of cefotaxime-induced antimicrobial activity against Mycobacterium smegmatis str. MC2 155 ATCC 700084 assessed as fold reduction in cefotaxime MIC at 20 uM incubated for 48 hrs by broth microdilution method; assay type: functional

Structure (SMILES)	MIC [1] [µM]	IC50 [2] [µM]	fold change (FC) [3]	fold change (FC) [4]	MBIC50 [2] [µM]
Nc1nc2cc(NC(=O)Nc3ccc(Cl)c(Cl)c3)ccc2n1CCCc1ccccc1	100 (≈ 45.4 µg/mL)	2.6	2	2	–
CCCCCc1ccc(C(=O)Nc2ccc3c(c2)nc(N)n3CCCc2ccc(Cl)cc2)cc1	120 (≈ 57 µg/mL)	6.4	4	8	–
CCCCCc1ccc(C(=O)Nc2ccc3c(c2)nc(N)n3CCc2ccc(OC)cc2)cc1	120 (≈ 54.8 µg/mL)	8.8	–	–	–
CCCCCCCCCn1c(N)nc2cc(NC(=O)c3ccc(CCCCC)cc3)ccc21	200 (≈ 89.7 µg/mL)	23.2	–	–	–
CCCCCc1ccc(C(=O)Nc2ccc3c(c2)nc(N)n3CCCCc2ccccc2)cc1	100 (≈ 45.5 µg/mL)	4.3	–	–	–
CCCCCc1ccc(C(=O)Nc2ccc3c(c2)nc(N)n3Cc2ccccc2)cc1	100 (≈ 41.3 µg/mL)	12.2	–	–	–
Nc1nc2cc(NC(=O)c3ccc(Cl)c(Cl)c3)ccc2n1CCCc1ccccc1	200 (≈ 87.9 µg/mL)	8.8	–	–	–
CCCCCc1ccc(C(=O)Nc2ccc3c(c2)nc(N)n3CCCc2ccc(F)cc2)cc1	120 (≈ 55 µg/mL)	3.6	4	64	–
CCCCCCn1c(N)nc2cc(NC(=O)c3ccc(CCCCC)cc3)ccc21	> 200	25.6	–	–	–
CCCCCc1ccc(C(=O)Nc2ccc3c(c2)nc(N)n3CCc2ccccc2OC)cc1	120 (≈ 54.8 µg/mL)	11.3	–	–	–
CCCCCc1ccc(C(=O)Nc2ccc3c(c2)nc(N)n3Cc2ccc(OC)cc2)cc1	> 200	12.5	–	–	–
CCCCCc1ccc(C(=O)Nc2ccc3c(c2)nc(N)n3CCCc2ccc(OC)cc2)cc1	100 (≈ 47.1 µg/mL)	4.3	4	16	–
CCCCCc1ccc(C(=O)Nc2ccc3c(c2)nc(N)n3CCCC)cc1	> 200	22.4	–	–	–
Nc1nc2cc(NC(=O)c3cc(Cl)cc(Cl)c3)ccc2n1CCCc1ccccc1	200 (≈ 87.9 µg/mL)	9.4	–	–	–
CCCCCc1ccc(C(=O)Nc2ccc3c(c2)nc(N)n3CCc2ccccc2)cc1	100 (≈ 42.7 µg/mL)	5.4	–	–	–
Nc1nc2cc(C(=O)Nc3ccc(Cl)c(Cl)c3)ccc2n1CCCc1ccccc1	200 (≈ 87.9 µg/mL)	8.6	–	–	–
CCCCCc1ccc(C(=O)Nc2ccc3c(c2)nc(N)n3CCCc2cccc(Br)c2)cc1	100 (≈ 51.9 µg/mL)	9.2	–	–	–
CCCCCc1ccc(C(=O)Nc2ccc3[nH]c(N)nc3c2)cc1	150 (≈ 48.4 µg/mL)	13.6	–	–	–
CCCCCc1ccc(C(=O)Nc2ccc3c(c2)nc(N)n3CCCc2ccccc2)cc1	60 (≈ 26.4 µg/mL)	3.5	16	128	8
CCCCCc1ccc(C(=O)Nc2ccc3c(c2)nc(N)n3CCCc2ccccc2Br)cc1	120 (≈ 62.3 µg/mL)	10.5	–	–	–
CCCCCc1ccc(C(=O)Nc2ccc3c(c2)nc(N)n3CCc2cccc(OC)c2)cc1	200 (≈ 91.3 µg/mL)	12.5	–	–	–
CCCCCc1ccc(C(=O)Nc2ccc3c(c2)nc(N)n3CCCc2ccc(Br)cc2)cc1	100 (≈ 51.9 µg/mL)	6.2	4	16	–
